In ChEMBL document CHEMBL3351342, “Synthesis and biological evaluation of phenoxyacetic acid derivatives as novel free fatty acid receptor 1 agonists” (Bioorg Med Chem, 2015):
Activity calls are given as the source filed them. No cut-off for these calls is given here.

What was measured:
Mus musculus [1] = experiment: Hypoglycemic effect in ICR mouse assessed as improvement in glucose intolerance at 20 mg/kg, po dosed 30 mins before oral glucose challenge by oral glucose tolerance test; format: functional, organism-based; parameters: dose 20 mg/kg
Summary of the method: (§1)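 Male ICR mice, 10 weeks old, fasted 12 h and randomized (n = 6). Single oral dose of 20 mg/kg as a suspension in 0.5% methylcellulose (1.0 mL/kg), given 30 min before an oral glucose load of 2 g/kg (20% solution). Blood glucose read by test strip at −30, 0, 15, 30, 60 and 120 min. AUC0–120 min calculated; mean ± SEM.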

Mus musculus [2] = experiment: Hypoglycemic effect in ICR mouse assessed as reduction in glucose AUC (0 to 120 mins) at 20 mg/kg, po dosed 30 mins before oral glucose challenge by oral glucose tolerance test; format: functional; parameters: scale not given: the % may be the effect or the level left; summary of the method: as §1
[3] = Half life in Sprague-Dawley rat at 1 mg/kg, po; format: ADME, organism-based; parameters: dose 1 mg/kg, route oral; conditions: in vivo
Summary of the method: (§2)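 Fasted male SD rats (n = 3). Dosed 1 mg/kg iv (0.5 mg/mL, 2 mL/kg) or 1 mg/kg po (1 mg/mL, 1 mL/kg), both in 0.5% methylcellulose. Tail-vein blood in EDTA sampled from 5 min to 36 h. Plasma proteins precipitated with acetonitrile containing internal standard, then analysed by LC-MS/MS. Parameters derived from mean concentrations at each time point.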

[4] = AUC (0 to 8 hrs) in Sprague-Dawley rat at 1 mg/kg, po; format: ADME, organism-based; parameters: time < 8 hr, dose 1 mg/kg, route oral; conditions: plasma; summary of the method: as §2
[5] = Oral bioavailability in Sprague-Dawley rat at 1 mg/kg; format: ADME, organism-based; conditions: in vivo; summary of the method: as §2
[6] = target: T1, Free fatty acid receptor 1 (Homo sapiens, UniProt O14842); experiment: Agonist activity at human FFA1 expressed in CHO cells assessed as increase in intracellular Ca2+ concentration by Fluo-4 AM based fluorescence assay; format: functional, cell-based
Summary of the method: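 CHO cells stably expressing human FFA1 (NM_005303), 30,000 cells/well, cultured overnight at 37 °C in 5% CO2. Loaded with 2.5 µg/mL Fluo-4 AM and 2.5 mmol/L probenecid in HBSS for 90 min at 37 °C, washed, then held 10 min in HBSS with probenecid. Ca2+ rise after adding compound at various concentrations read by fluorimetry. EC50 from curve fitting, mean of three determinations.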

Mus musculus [7] = experiment: Antihyperglycemic effect in type 2 diabetic C57BL/6 mouse assessed as reduction in blood glucose level at 60 mg/kg, po administered as single dose; format: functional, organism-based; parameters: dose 60 mg/kg
Summary of the method: (§3)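 Type 2 diabetes model: male C57BL/6 mice on high-fat diet (45% fat) for 4 weeks, STZ 80 mg/kg ip, then high-fat diet for another 4 weeks. Fasting glucose ≥11.1 mmol/L counted as diabetic. Mice fasted 12 h and randomized by weight and glucose (n = 6). Single oral dose of 30–100 mg/kg in 0.5% methylcellulose given 30 min before an oral glucose load of 1 g/kg. Glucose read by strip to 120 min; AUC0–120 min; mean ± SD.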

[8] = Cmax in Sprague-Dawley rat at 1 mg/kg, po; format: ADME, organism-based; parameters: dose 1 mg/kg, route oral; conditions: in vivo; summary of the method: as §2
Mus musculus [9] = experiment: Antihyperglycemic effect in type 2 diabetic C57BL/6 mouse assessed as reduction in blood glucose level at 30 to 100 mg/kg, po; format: functional, organism-based; summary of the method: as §3
[10] = Volume of distribution in Sprague-Dawley rat at 1 mg/kg, iv; format: ADME, organism-based; parameters: dose 1 mg/kg, route intravenous; conditions: in vivo; summary of the method: as §2
[11] = Tmax in Sprague-Dawley rat at 1 mg/kg, po; format: ADME, organism-based; parameters: dose 1 mg/kg, route oral; conditions: in vivo; summary of the method: as §2
[12] = Clearance in Sprague-Dawley rat at 1 mg/kg, iv; format: ADME, organism-based; parameters: dose 1 mg/kg, route intravenous; conditions: in vivo; summary of the method: as §2
[13] = target: T1, Free fatty acid receptor 1; experiment: Agonist activity at human FFA1 expressed in CHO cells assessed as ratio of increase in intracellular Ca2+ concentration in compound treated cells at 100 nM to vehicle-treated cells by Fluo-4 AM based fluorescence assay; format: functional, cell-based
Summary of the method: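 Same Fluo-4 Ca2+ flux format in CHO cells stably expressing human FFA1. Single screening concentration of 100 nM. Activity expressed as A/B, the Ca2+ increase in compound-treated wells divided by that in vehicle-treated wells. Three independent experiments.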

[14] = Half life in Sprague-Dawley rat at 1 mg/kg, iv; format: ADME, organism-based; parameters: dose 1 mg/kg, route intravenous; conditions: in vivo; summary of the method: as §2

T1 sequence (O14842 whole entry): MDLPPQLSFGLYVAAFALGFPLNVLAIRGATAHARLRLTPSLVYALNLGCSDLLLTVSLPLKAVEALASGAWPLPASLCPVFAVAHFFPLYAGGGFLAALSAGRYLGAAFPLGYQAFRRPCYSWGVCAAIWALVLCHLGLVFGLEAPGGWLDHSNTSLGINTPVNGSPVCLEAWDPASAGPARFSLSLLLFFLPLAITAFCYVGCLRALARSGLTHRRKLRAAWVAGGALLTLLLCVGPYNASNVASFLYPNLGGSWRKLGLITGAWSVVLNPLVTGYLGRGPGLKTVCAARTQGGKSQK

Row | EC50 [6] [µM] | Ratio [13] | Compound | Activity (Mus musculus [1]) | other results
1 |  |  | Cc1cc(OCCCS(C)(=O)=O)cc(C)c1-c1cccc(COc2ccc3c(c2)OC[C@H]3CC(=O)O)c1 | Active | Activity (Mus musculus [2]): 29.3%
2 | 0.0623 | 6.42 | Cc1cc(OCCCS(C)(=O)=O)cc(C)c1-c1cccc(COc2ccc(OCC(=O)O)c(F)c2)c1 | Active | half-life [3]: 3.27 h; AUC(0-t) at 8 h [4]: 5340 ng·h/mL; bioavailability [5]: 63%; Activity (Mus musculus [7]): Active; Cmax [8]: 1170 ng/mL; Activity (Mus musculus [9]): Dose-dependent effect; Vd [10]: 0.26 L/kg; Tmax [11]: 1 h; clearance [12]: 1.83 mL/min/kg; Activity (Mus musculus [2]): 31%; half-life [14]: 4.15 h
3 |  | 1.6 | Cc1cc(OCc2cccc(-c3c(C)cc(OCCCS(C)(=O)=O)cc3C)c2)cc(C)c1OC(C)(C)C(=O)O |  | 
4 | 0.121 | 6.04 | Cc1cc(OCCCS(C)(=O)=O)cc(C)c1-c1cccc(COc2ccc(OCC(=O)O)cc2)c1 | Active | 
5 |  | 2.02 | COc1cc(OCc2cccc(-c3c(C)cc(OCCCS(C)(=O)=O)cc3C)c2)ccc1OCC(=O)O |  | 
6 |  | 3.19 | CCc1cc(OCc2cccc(-c3c(C)cc(OCCCS(C)(=O)=O)cc3C)c2)ccc1OCC(=O)O |  | 
7 |  | 3.04 | Cc1cc(OCCCS(C)(=O)=O)cc(C)c1-c1cccc(COc2ccc(OC(C)(C)C(=O)O)c(Cl)c2)c1 |  | 
8 | 0.153 | 5.64 | Cc1cc(OCc2cccc(-c3c(C)cc(OCCCS(C)(=O)=O)cc3C)c2)ccc1OCC(=O)O | Active | 
9 |  | 1.81 | COc1cc(OCc2cccc(-c3c(C)cc(OCCCS(C)(=O)=O)cc3C)c2)ccc1OC(C)(C)C(=O)O |  | 
10 |  | 2.45 | Cc1cc(OCCCS(C)(=O)=O)cc(C)c1-c1cccc(COc2ccc(OC(C)(C)C(=O)O)cc2)c1 |  | 
11 | 0.389 | 4.04 | Cc1cc(OCCCS(C)(=O)=O)cc(C)c1-c1cccc(COc2ccc(OC(C)C(=O)O)cc2)c1 (configuration not stated) | Active | 
12 |  | 3.04 | CCC(Oc1ccc(OCc2cccc(-c3c(C)cc(OCCCS(C)(=O)=O)cc3C)c2)cc1)C(=O)O (configuration not stated) |  | 
13 |  | 1.48 | CCc1cc(OCc2cccc(-c3c(C)cc(OCCCS(C)(=O)=O)cc3C)c2)ccc1OC(C)(C)C(=O)O |  | 
14 |  | 3.06 | Cc1cc(OCCCS(C)(=O)=O)cc(C)c1-c1cccc(COc2ccc(OC(C)(C)C(=O)O)c(F)c2)c1 |  | 
15 | 0.0926 | 6.18 | Cc1cc(OCCCS(C)(=O)=O)cc(C)c1-c1cccc(COc2ccc(OCC(=O)O)c(Cl)c2)c1 | Active | 
